Experiment: Toxicity liver stage against HepG2, at 10uM
Type: cell-based
Parameters: test concentration 10 uM, cell line HepG2-A16-CD81EGFP
Settings: human, HepG2-A16-CD81EGFP cells; read-out: INHIBITION
In short: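 Uninfected HepG2-A16-CD81EGFP cells, 3 × 10^3 per well, 1536-well, plated on prespotted compound at 10 μM final, parasite-free screening media added to match infected plates; puromycin 10 μM positive, DMSO 0.5% negative; run in parallel with 48 h PbLuc assay at 37 °C, 5% CO2; viability by CellTiter-Glo luminescence, normalized to controls.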

SMILES	cytotoxicity at 10 µM [%]
CC(=O)Nc1ccc2c(c1)nc1n2[C@@H](CNCc2ccccc2)COC1	-10.2
COc1ccccc1-c1nnc([C@H]2CCN(C(=O)C3CC3)C2)o1	0.734
Cc1ccc(-c2noc([C@@H]3Cc4nc[nH]c4CN3)n2)cc1	0.676
CCCNC(=O)Nc1ccc2c(c1)N(S(=O)(=O)CC)CC2	1.97
Cc1nnc(SCC(=O)Nc2csc3nc(=O)c(C)nn23)s1	10.8
O=S1(=O)CCC(S(=O)(=O)c2cccc(S(=O)(=O)N3CCCC3)c2)C1 (configuration not stated)	3.45
CS(=O)(=O)N1CCC(C(=O)N2CCC(Cn3cccn3)CC2)CC1	-10.2
O=C(Nc1ccc(CC(=O)N2CCCC2)cc1)NC1CC1	-2.16
COc1cc(NC(=O)NCc2cc(C)oc2C)cc(OC)c1	5.24
O=C(NCC1(O)CCc2ccccc2C1)c1cccs1 (configuration not stated)	13.8
CN(C)CCOCc1nnc2n1CCN(c1cnccn1)CC2	5.62
CN(C)c1ncnc2c1CCN(c1ccccc1)CC2	13.4
CN1CCCN(C(=O)c2nc3c(s2)CCCN3CC2CC2)CC1	10
Cn1cnc(S(=O)(=O)N2CCO[C@H]3[C@@H](OCC4CC4)CC[C@@H]32)c1	7.74
O=C(c1c2c(N3CCCC3)ncnc2n2ccccc12)N1CCOCC1	9.49
CCCN1CCC2(Cc3ccccc3NC2=O)C1 (configuration not stated)	14.5
CSc1ccc(-n2nnc(C(=O)O)c2-c2ccccn2)cc1	-3.01
O=C1CC(c2ccc(Cl)c(Cl)c2)c2c(n3ccsc3nc2=O)N1 (configuration not stated)	-0.839
Cc1nn(-c2ccccc2)c2c1c(C(F)F)cc(=O)n2CC(=O)O	7.73
CCCn1c(N2CCCCC2)nc2c(C)nn(C)c2c1=O	11.8
O=C(NCCCO)C1(CC2CC(c3ccc(F)cc3)=NO2)CCOCC1 (configuration not stated)	1.41
CN1CCN([C@@H]2CN(C(=O)c3cc4ccc(F)cc4[nH]3)C[C@H]2O)CC1	-10.4
COc1cc(CCC(=O)N2CCC(c3cnccn3)CC2)on1	3.1

SMILES	cytotoxicity at 10 µM [%]
Cc1ccc(S(=O)(=O)N2CC[C@@H]3C[C@H](NC(=O)c4[nH]ncc4Br)[C@@H]32)cc1	4.49
c1cnc(Nc2cc(CCC3CCNCC3)ccn2)cn1	55.7
O=C(CO)N1CCC(CCc2ccnc(Nc3cnccn3)c2)CC1	-0.459
Cc1nn(C)cc1CN1CCCC(n2c(=O)oc3ccc(Cl)cc32)C1 (configuration not stated)	4.88
CCN(CC)C(=O)CN1CCCC(c2nc(C)c3c(n2)N(C)CCC3)C1 (configuration not stated)	10.2
CC(=O)N1CCC(Cc2cnc(-c3c(C)n[nH]c3C)cn2)C1 (configuration not stated)	-1.88
CC(c1ccccc1F)N(C(=O)CSCC(N)=O)C1CC1 (configuration not stated)	-54.9
Cc1nc(CNC(=O)CCCc2cccs2)no1	-46.8
O=C(NCc1cccnc1)Nc1ccn(CC(F)F)n1	1.68
CNC(=O)C1CCCCN1C(=O)c1csc(-c2ccc(C)cc2)n1 (configuration not stated)	11.6
CCN(CC)C(=O)NC(C)c1ccc(Oc2cccnc2)c(F)c1 (configuration not stated)	17.4
Cc1cc(C)n(C2CN(CCC(=O)NCCc3ccccc3)C2)n1	11.8
CC(=O)N1CCC(NC(=O)c2ccccc2-n2cnnn2)CC1	6.87
Cc1cscc1-c1nc(C2CCOC2)no1 (configuration not stated)	8.4
CSc1cc2c(cc1NC(=O)NCC(=O)N(C)C)OCCO2	-5.87
CNS(=O)(=O)c1cccc(C(C)NCc2ccsc2)c1 (configuration not stated)	2.45
Cc1nc(CN2CCc3cnc(C(C)C)nc3C2)oc1C	0.479
CN(Cc1cccc(Cl)c1)C(=O)Cn1nc(-c2ccc(F)cc2)oc1=O	-19.9
N#Cc1cccnc1NCc1cccc(C(=O)NCC2CCCCO2)c1 (configuration not stated)	5
Cc1nn(CC(=O)Nc2ccc(F)cc2)c(N)c1C#N	13.3
Cc1cc(S(C)(=O)=O)c(C)c(S(=O)(=O)N2CCCCCC2)c1	14.1
CC(C)OCCS(=O)(=O)c1nccn1-c1cccc(F)c1	-3.3
NS(=O)(=O)CCN(CCc1cccc(F)c1)C1CCCC1	-6.08

SMILES	cytotoxicity at 10 µM [%]
COCCN(CCOC)C(=O)c1cc(F)cc2[nH]cnc12	-8
Cn1ncc2cnn(CC(O)COc3cccc4[nH]ccc34)c2c1=O (configuration not stated)	13.2
N#Cc1ccccc1CN(CCO)Cc1ccsc1	18.4
CN(C)CCCN(CCC#N)C(=O)Nc1ccc2[nH]ccc2c1	-52.4
O=C(c1ncoc1-c1ccco1)N1CCCN(c2nccs2)CC1	2.99
CCNC(=O)COc1ccccc1N1CCCC(C)C1 (configuration not stated)	8.06
CCOCc1ccccc1NC(=O)NC1CCN(c2ccccc2)C1 (configuration not stated)	-6.31
CCN(C(=O)CCn1cccn1)C1CC1	-6.16
Cc1ccc(NC(C)C(=O)NCc2cccs2)cc1C (configuration not stated)	-16.4
CC(C)(C)NC(=O)C1CSCN1S(=O)(=O)c1cccc(F)c1 (configuration not stated)	-16.7
CC(C)S(=O)(=O)NCC1CCCN(C(=O)c2ccc3c(c2)OCCO3)C1 (configuration not stated)	-35.2
Cc1nc(C)c(C)c(N(C)CCCc2nccn2C)n1	8.52
CCc1c(C)nn(CC(=O)NC(C(=O)O)c2c(C)n[nH]c2C)c1C (configuration not stated)	5.79
CN1CCN(c2ncccn2)CC12CCC(=O)N(CC1CC1)CC2 (configuration not stated)	2.6
CCC(Nc1cccc(OC)c1)C(=O)NCc1ccc2c(c1)OCO2 (configuration not stated)	-1.11
COc1cccc(CC2CN(C3CCCCC3)CCO2)c1 (configuration not stated)	-11.9
CC(=O)c1ccc(N2CCN(C(=O)c3cc(C(C)C)nn3C)CC2)cc1	11
CNc1nc(C(=O)N2CCC3(CCCN(CCOC)C3=O)C2)cs1 (configuration not stated)	7.55
O=c1[nH]cnc2c1CCN(S(=O)(=O)c1ccc(Cl)cc1)C2	-1.68
OC1(CNCCN2CCc3ccccc32)CNCCOC1 (configuration not stated)	10.7
COc1ccc(CCNCc2ccco2)cc1OC	-0.0184
CN(Cc1noc2c1CCCC2)C(=O)Nc1ccc2oc(=O)n(C)c2c1	-2.36
CC(c1ccon1)N(C)Cc1cc(O)c2cc(F)ccc2n1 (configuration not stated)	5.5

SMILES	cytotoxicity at 10 µM [%]
COc1ccc(CN2CCC3(CCCN(C)C3=O)C2)c(Cl)c1OC (configuration not stated)	-1.24
CN1CCn2nc(-c3nc4ccccc4n3C)cc2C1	-6.99
COCc1nc(CN2CC(C)(c3ccccc3)CCC2=O)no1 (configuration not stated)	4.85
CCNc1ncc(-c2cc(-c3ccn(C)c3)nc(N)c2C#N)cn1	7.14
Cc1nc2ccccc2nc1CN1CCn2nc(CCC(=O)O)cc2C1	-3.43
CCc1c(C)nc(C)nc1N1CCC(NCCSc2nnnn2C)CC1	-15.9
CN(CCc1ccccn1)c1cc(N2CCCCC2)ncn1	3.61
O=S(=O)(Cc1ccccc1F)NCCCN1CCCCC1	17.3
CCOc1ccccc1OC1CCN(Cc2ccn(C)c(=O)c2)CC1	3.91
CC(C)C(NC(=O)NCCNc1cnccn1)c1cccs1 (configuration not stated)	0.0264
Cc1cc(C)n(CC2CN(CC(=O)NC3CCOCC3)CCO2)n1 (configuration not stated)	-11.1
COc1cc(CCC(=O)NCC2CC2)ccc1OCC(F)(F)F	-4.81
O=C(c1ccco1)N1CCCC(c2cc(C(F)(F)F)[nH]n2)C1 (configuration not stated)	-16.1
CCc1nc(CN(C(C)=O)C2CCN(CCc3cccs3)C2)no1 (configuration not stated)	-4.62
O=C(CN1CCCC1Cn1cncn1)NCCOc1ccccc1 (configuration not stated)	-7.52
NC(=O)c1cccc(OCC(=O)N2CCCC(n3ccnc3)C2)c1 (configuration not stated)	-9.37
CCn1c(C)nnc1CN(C)C1CCN(Cc2nnc(C3CC3)o2)C1 (configuration not stated)	-11.6
CCN(CC1CCOC1)C(=O)Nc1ccc(N2CCOCC2)nc1 (configuration not stated)	-2.45
CCc1nc(CN(C)C2CCN(CCC(=O)N3CCCCC3)C2)no1 (configuration not stated)	-13.4
Cc1cc(C2CCCN2C(=O)NCc2c(C)cc(C)[nH]c2=O)on1 (configuration not stated)	-9.54
Cc1cc(C)n(CC2CN(CC(=O)Nc3c(C)n[nH]c3C)CCO2)n1 (configuration not stated)	-9.86
CN(Cc1nc(N)c2ccccc2n1)C1CCCN(c2cccnn2)C1 (configuration not stated)	-12.2
CCc1nc2n(n1)CC(NCc1ncc(-c3ccccc3)o1)CC2 (configuration not stated)	-3.91

SMILES	cytotoxicity at 10 µM [%]
O=C(c1cc(C2CC2)[nH]n1)N1CCN(Cc2ccsc2)CC1	-9.04
Cc1ccc(S(=O)(=O)N2CCOc3ccccc32)cc1C(N)=O	7.91
Cc1nccn1C1CCCN(C(=O)COCC(F)(F)F)C1 (configuration not stated)	-12.1
O=C(c1ccc(-n2ccnc2)nc1)N1CCCC(n2cccn2)C1 (configuration not stated)	-5.13
Cc1nc(C2CCCN(C(=O)c3ccco3)C2)no1 (configuration not stated)	0.529
c1ccc(-n2ccc(CN3CCCC3Cn3cccn3)n2)cc1 (configuration not stated)	-2.48
Cc1cc(C)n(CC2CN(Cc3nc(-c4ccco4)no3)CCO2)n1 (configuration not stated)	-6.58
CCN(Cc1cccc2c1OCO2)C(=O)NC1CC1	-9.48
Cc1ncc(CNCC2CCCN2c2cccnn2)s1 (configuration not stated)	1.97
O=C(Cc1ccc2c(c1)OCCO2)N1CCCC(n2cccn2)C1 (configuration not stated)	7
CCN1c2ccc(-c3cncn3CCCn3ccnc3C)cc2CC1C (configuration not stated)	-1.25
CN(Cc1cccc2cccnc12)C1CCS(=O)(=O)C1 (configuration not stated)	-0.237
CO[C@H]1CN(C(=O)c2ccccn2)[C@@H]2CCCO[C@H]12	3.52
Cn1cc(CN2CCCC23CCN(C(=O)c2ccncc2)CC3)cn1	-3.51
Cn1ccnc1C(=O)N1CCC2(CCCN2CC2CC2)CC1	8.31
CCOc1ncnc2c1CCN(Cc1cccs1)CC2	10.2
O=C(N1CCOCC1)[C@@]12CCO[C@@H]1CCN(Cc1ccccc1F)C2	2.99
Cn1cc(CN2CCC3(CC2)CC(c2ccncc2)C(=O)N3)cn1 (configuration not stated)	1.75
CCc1cnc(N2CCc3ncnc(N4CCN(C)CC4)c3CC2)nc1	-1.13
O=C1CCCC2=C1C(c1ccco1)C1C(=O)NN=C1N2 (configuration not stated)	2.1
